ChEMBL document CHEMBL3875207, “New derivatives of 7-chloroquinolin-4-amine with antiprotozoal activity” (Bioorg Med Chem, 2017)

Experiments:
[1] = Cytotoxicity against rat L6 cells assessed as growth inhibition after 70 hrs by alamar blue assay; type: toxicity
Procedure, shortened: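 4000 L-6 cells per well in RPMI 1640 with 1% L-glutamine (200 mM) and 10% FBS. Eleven 3-fold dilutions spanning 100 to 0.002 µg/mL; 70 h incubation, controls checked microscopically. Alamar Blue added for 2 h more; fluorescence ex 536/em 588 nm. IC50 by linear regression from sigmoidal dose-inhibition curves.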

[2] = Resistance index, ratio of IC50 for chloroquine/pyrimethamine-resistant Plasmodium falciparum K1 infected in human RBC to IC50 for chloroquine-sensitive Plasmodium falciparum NF54 infected in human RBC; type: functional
Procedure, shortened: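 Resistance index is the ratio of the IC50 against K1 to the IC50 against NF54. Both IC50s come from the 3H-hypoxanthine incorporation assay run in parallel on the two strains.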

[3] = system: Trypanosoma brucei rhodesiense; test: Antitrypanosomal activity against Trypanosoma brucei rhodesiense STIB900 bloodstream forms isolated from patient after 70 hrs by microplate alamar blue assay; type: functional; details: STIB900, 70 h
Procedure, shortened: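 MEM with 25 mM HEPES, 1 g/L extra glucose, non-essential amino acids, 0.2 mM 2-mercaptoethanol, 1 mM Na-pyruvate, 15% heat-inactivated horse serum; 4×10^3 bloodstream forms per well. Eleven 3-fold dilutions, 100 to 0.002 µg/mL; 70 h, 37°C, 5% CO2. Resazurin added, further 2-4 h; fluorescence ex 536/em 588 nm. IC50 by linear regression from sigmoidal dose-inhibition curves.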

[4] = system: Plasmodium falciparum; test: Antiplasmodial activity against chloroquine/pyrimethamine-resistant Plasmodium falciparum K1 infected in human RBC assessed as reduction in [3H]hypoxanthine incorporation preincubated for 48 hrs followed by [3H]hypoxanthine addition measured after 24 hrs by liquid scintillation counting method; type: functional
Procedure, shortened: (§1)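 Erythrocytic P. falciparum in RPMI 1640 without hypoxanthine with HEPES, NaHCO3, neomycin, Albumax (5 g/L) and washed human A+ red cells at 2.5% haematocrit, 0.3% parasitaemia. Compounds from DMSO stocks (10 mg/mL) tested as eleven 3-fold dilutions, 100 to 0.002 µg/mL. Incubation at 37°C under 4% CO2/3% O2/93% N2; 3H-hypoxanthine (0.5 µCi) added at 48 h, 24 h more, scintillation counting; IC50 by linear regression from sigmoidal curves.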

[5] = Selectivity index, ratio of IC50 for rat L6 cells to IC50 for Trypanosoma brucei rhodesiense STIB900 bloodstream forms; type: toxicity, cell-based; details: read-out: Ratio IC50
Procedure, shortened: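 Ratio of L-6 cytotoxicity IC50 to T. b. rhodesiense STIB900 IC50. L-6: 4000 cells in RPMI 1640 with L-glutamine and 10% FBS, 70 h, then Alamar Blue 2 h. Trypanosomes: 4×10^3 bloodstream forms in supplemented MEM with 15% horse serum, 37°C, 5% CO2, 70 h, then Alamar Blue 2-4 h. Both read by fluorescence (ex 536/em 588 nm) over eleven 3-fold dilutions, 100 to 0.002 µg/mL.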

[6] = system: Plasmodium falciparum; test: Antiplasmodial activity against chloroquine-sensitive Plasmodium falciparum NF54 infected in human RBC assessed as reduction in [3H]hypoxanthine incorporation preincubated for 48 hrs followed by [3H]hypoxanthine addition measured after 24 hrs by liquid scintillation counting method; type: functional; procedure, shortened: as §1
[7] = Selectivity index, ratio of IC50 for rat L6 cells to IC50 for chloroquine-sensitive Plasmodium falciparum NF54 infected in human RBC; type: toxicity, cell-based; details: read-out: Ratio IC50
Procedure, shortened: (§2)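 Ratio of the IC50 in rat L-6 myoblasts to the P. falciparum IC50. L-6: 4000 cells per well, RPMI 1640 with L-glutamine and 10% FBS, 70 h, Alamar Blue 2 h, fluorescence ex 536/em 588 nm. Both use eleven 3-fold dilutions, 100 to 0.002 µg/mL.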

[8] = Selectivity index, ratio of IC50 for rat L6 cells to IC50 for chloroquine/pyrimethamine-resistant Plasmodium falciparum K1 infected in human RBC; type: toxicity, cell-based; details: read-out: Ratio IC50; procedure, shortened: as §2

Row | SMILES | IC50 at 70 h [1] | Ratio IC50 [2] | IC50 [3] | IC50 [4] | selectivity ratio [5] | IC50 [6] | selectivity ratio [7] | selectivity ratio [8]
1 | CN1CCN(CCNc2ccnc3cc(Cl)ccc23)CC1 | 16700 nM | 5.45 | 690 nM | 36 nM | 24.2 | 6.6 nM | 2540 | 465
2 | Nc1nc(N)nc(Nc2ccc([As]3SCC(CO)S3)cc2)n1 (centres undefined) [MELARSOPROL] | 7780 nM |  |  |  | 778 |  |  | 
3 | O=C(CN1CCCC1)NCCNc1ccnc2cc(Cl)ccc12 | 46400 nM | 4.17 | 740 nM | 75 nM | 62.7 | 18 nM | 2580 | 618
4 | Clc1ccc2c(NCCNCCN3CCCCCC3)ccnc2c1 | 76100 nM | 6 | 1280 nM | 66 nM | 59.5 | 11 nM | 6920 | 1150
5 | CCCN(CCC)CCNc1ccnc2cc(Cl)ccc12 | 14900 nM | 2.97 | 140 nM | 9.8 nM | 107 | 3.3 nM | 4530 | 1520
6 | Clc1ccc2c(N3CCN(CCN4CCCCCC4)CC3)ccnc2c1 | 25400 nM | 1.07 | 1610 nM | 75 nM | 15.8 | 70 nM | 362 | 338
7 | CN1CCN(CCCNc2ccnc3cc(Cl)ccc23)CC1 | 18200 nM | 10 | 1140 nM | 31 nM | 15.9 | 3.1 nM | 5860 | 586
8 | CCCN(CCC)CC(=O)NCCNc1ccnc2cc(Cl)ccc12 | 22000 nM | 2.14 | 940 nM | 30 nM | 23.4 | 14 nM | 1570 | 732
9 | CN1CCN(CC(=O)NCCNc2ccnc3cc(Cl)ccc23)CC1 | 38000 nM | 79.7 | 18300 nM | 2870 nM | 2.08 | 36 nM | 1060 | 13.3
10 | Clc1ccc2c(NCCCN3CCCCCC3)ccnc2c1 | 20000 nM | 6.03 | 780 nM | 38 nM | 25.6 | 6.3 nM | 3170 | 525
11 | O=C(CN1CCCCCC1)NCCNc1ccnc2cc(Cl)ccc12 | 14200 nM | 5 | 280 nM | 55 nM | 50.8 | 11 nM | 1290 | 258
12 | CCN(CC)CCCC(C)Nc1ccnc2cc(Cl)ccc12 (centres undefined) [CHLOROQUINE] | 90900 nM |  |  |  |  |  |  | 
13 | CN1CCN(CC(=O)N2CCN(c3ccnc4cc(Cl)ccc34)CC2)CC1 | 79800 nM | 2 | 2020 nM | 280 nM | 39.5 | 140 nM | 570 | 285
14 | O=C(CN1CCCCC1)NCCNc1ccnc2cc(Cl)ccc12 | 23700 nM | 8.36 | 1280 nM | 92 nM | 18.5 | 11 nM | 2160 | 258
15 | COc1cc([C@@H]2c3cc4c(cc3[C@H](O)[C@H]3COC(=O)[C@H]23)OCO4)cc(OC)c1OC [PODOFILOX] | 12 nM |  |  |  |  |  |  | 
16 | CCCN(CCC)CCN1CCN(c2ccnc3cc(Cl)ccc23)CC1 | 56800 nM | 0.8 | 1070 nM | 88 nM | 53.1 | 110 nM | 517 | 646
17 | Clc1ccc2c(NCCN3CCCCCC3)ccnc2c1 | 13200 nM | 4.85 | 590 nM | 16 nM | 22.4 | 3.3 nM | 4010 | 827
18 | CCCN(CCC)CC(=O)N1CCN(c2ccnc3cc(Cl)ccc23)CC1 | 70500 nM | 1.35 | 1460 nM | 310 nM | 48.3 | 230 nM | 306 | 227
